In brackets after ≈: the same amount, converted by molar mass.
Assays:
[1] = test system: Vesicular stomatitis virus; assay: (§1) Minimum inhibitory concentration required to reduce vesicular stomatitis virus induced cytopathogenicity by 50% in primary rabbit kidney cells (PRK); assay type: functional
L1210 = assay: Dose required to inhibit Murine leukemia (L1210) cell proliferation by 50%; assay type: functional; conditions: Mus musculus, read-out: CD50 (the source's name)
HeLa [2] = assay: Minimum inhibitory concentration required to reduce vesicular stomatitis virus induced cytopathogenicity by 50% in HeLa cells; assay type: functional; conditions: Homo sapiens
HeLa [3] = assay: Minimum inhibitory concentration required to reduce Coxsackie virus B4 induced cytopathogenicity by 50% in HeLa cells; assay type: functional; conditions: Homo sapiens
Method in brief: (§2)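 Cell cultures (PRK, HeLa or Vero B) are infected at 100 × CCID50. Cytopathogenicity is recorded once it reaches completion in the untreated virus-infected controls. The minimum inhibitory concentration is given in μg/mL.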

Human alphaherpesvirus 2 = assay: Minimum inhibitory concentration required to reduce herpes simplex virus-2(G) induced cytopathogenicity by 50% in primary rabbit kidney cells (PRK); assay type: functional; method in brief: as §2
[4] = Dose required to inhibit Human T-Lymphoblast (Molt/4F) cell proliferation by 50%; assay type: functional; conditions: read-out: CD50 (the source's name)
[5] = test system: Mammalian orthoreovirus 1; assay: Minimum inhibitory concentration required to reduce reovirus-1 induced cytopathogenicity by 50% in african green monkey (VeroB)cells; assay type: functional; method in brief: as §2
Nucleic Acid [6] = assay: Association constant against polynucleotide poly (dG-dC); assay type: nucleic-acid assay
Method in brief: (§3)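 Competition with ethidium bromide binding at 25 °C in 0.01 M cacodylate buffer, pH 7.0, with 1.26 μM ethidium bromide and 1 μM polynucleotide. Bound ethidium is estimated from its fluorescence increase (V = 34 for poly(dA-dT), 25 for poly(dG-dC)). IC50 for 50% ethidium displacement comes from a fitted competition sigmoid. Kapp is calculated from IC50 assuming a binding size of four base pairs.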

Semliki Forest virus = assay: Minimum inhibitory concentration required to reduce semliki forest virus induced cytopathogenicity by 50% in african green monkey (VeroB) cells; assay type: functional; method in brief: as §2
Oryctolagus cuniculus = species on record: Oryctolagus cuniculus; assay: Minimum cytotoxic concentration required to cause a microscopically detectable alteration of normal cell morphology and show antiviral activity in primary rabbit kidney (PRK) cells; assay type: functional
Vero [7] = assay: Minimum cytotoxic concentration required to cause a microscopically detectable alteration of normal cell morphology and show antiviral activity in african green monkey (Vero B) cells; assay type: functional; conditions: Chlorocebus sabaeus
HeLa [8] = assay: Minimum inhibitory concentration required to reduce polio virus -1 induced cytopathogenicity by 50% in HeLa cells; assay type: functional; conditions: Homo sapiens
Sindbis virus = assay: Minimum inhibitory concentration required to reduce Sindbis virus induced cytopathogenicity by 50% in african green monkey (VeroB) cells; assay type: functional; method in brief: as §2
Raji = assay: Dose required to inhibit Human B-Lymphoblast (Raji) cell proliferation by 50%; assay type: functional; conditions: read-out: CD50 (the source's name)
Human alphaherpesvirus 1 = assay: Minimum inhibitory concentration required to reduce herpes simplex virus-1 (KOS) induced cytopathogenicity by 50% in primary rabbit kidney cells(PRK); assay type: functional; method in brief: as §2
HeLa [9] = assay: Minimum cytotoxic concentration required to cause a microscopically detectable alteration of normal cell morphology and show antiviral activity in HeLa cells; assay type: functional; conditions: Homo sapiens
Method in brief: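 HeLa cell cultures exposed to compound for the same duration as the antiviral assay, then examined microscopically. The minimum cytotoxic concentration is the lowest level causing detectable alteration of normal cell morphology. Values are in μg/mL.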

Vero [10] = assay: Minimum inhibitory concentration required to reduce parainfluenza virus-3 induced cytopathogenicity by 50% in african green monkey (VeroB) cells; assay type: functional, Human respirovirus 3; conditions: Chlorocebus sabaeus; method in brief: as §2
Vero [11] = assay: Minimum inhibitory concentration required to reduce Coxsackie virus B4 induced cytopathogenicity by 50% in african green monkey (VeroB) cells; assay type: functional, Coxsackievirus B4; conditions: Chlorocebus sabaeus; method in brief: as §2
Nucleic Acid [12] = assay: Association constant against the polynucleotide poly (dA-dT).; assay type: nucleic-acid assay; method in brief: as §3
Nucleic Acid [13] = assay: Ratio of association constant of poly (dA-dT) and poly (dG-dC); assay type: nucleic-acid assay
Method in brief: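 Kapp for poly(dA-dT) and for poly(dG-dC) is each determined by ethidium bromide competition in 0.01 M cacodylate, pH 7.0, 25 °C, with 1.26 μM ethidium and 1 μM polynucleotide. IC50 comes from a fitted competition sigmoid and is converted to Kapp assuming a four-base-pair binding size. The ratio is taken between the two polynucleotides.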

FM3A = assay: In vitro inhibition of FM3A (murine mammary carcinoma) cell proliferation.; assay type: functional; conditions: Mus musculus, read-out: CD50 (the source's name)
[14] = as §1; assay type: functional; conditions: Oryctolagus cuniculus
[15] = Minimum inhibitory concentration required to reduce herpes simplex virus-1 (KOS)induced cytopathogenicity by 50% in primary rabbit kidney cells (PRK); assay type: functional; conditions: Oryctolagus cuniculus
[16] = Minimum inhibitory concentration required to reduce herpes simplex virus-2 (G)induced cytopathogenicity by 50% in primary rabbit kidney cells (PRK); assay type: functional; conditions: Oryctolagus cuniculus

| SMILES | MIC [1] | CC50 (L1210) | MIC (HeLa [2]) | MIC (HeLa [3]) | MIC (Human alphaherpesvirus 2) | CC50 [4] | MIC [5] | K app (Nucleic Acid [6]) | MIC (Semliki Forest virus) | MCC (Oryctolagus cuniculus) | MCC (Vero [7]) | MIC (Sindbis virus) | CC50 (Raji) | MIC (Human alphaherpesvirus 1) | MCC (HeLa [9]) | MIC (Vero [10]) | MIC (Vero [11]) | K app (Nucleic Acid [12]) | Ratio (Nucleic Acid [13]) | CC50 (FM3A) | other results |
| --- | --- | --- | --- | --- | --- | --- | --- | --- | --- | --- | --- | --- | --- | --- | --- | --- | --- | --- | --- | --- | --- |
| Cn1cc([N+](=O)[O-])cc1C(=O)NCCC#N | > 400 µg/mL | > 50 µg/mL | > 400 µg/mL | 150 µg/mL (≈ 675 µM) | > 200 µg/mL | > 50 µg/mL | > 200 µg/mL | < 100 M⁻¹ | > 100 µg/mL | >400 µg/mL | > 400 µg/mL | > 100 µg/mL | > 50 µg/mL | > 400 µg/mL | > 400 µg/mL | > 400 µg/mL | > 100 µg/mL | < 100 M⁻¹ | – | – | MIC (HeLa [8]): > 400 µg/mL |
| C[C@H](NC(=O)[C@H](C)NC(=O)[C@H](C)NC(=O)c1cc(NC(=O)c2cc(NC(=O)CNC(=N)N)cn2C)cn1C)C(=O)O | > 400 µg/mL | > 100 µg/mL | – | > 400 µg/mL | > 400 µg/mL | > 100 µg/mL | > 200 µg/mL | 5000 M⁻¹ | > 400 µg/mL | >400 µg/mL | > 400 µg/mL | > 400 µg/mL | > 100 µg/mL | > 400 µg/mL | > 400 µg/mL | > 400 µg/mL | > 400 µg/mL | < 100 M⁻¹ | < 0.02 | > 100 µg/mL | – |
| Nc1ncnc2c1ncn2C[C@H](O)CO [(S)-DHPA] | 70 µg/mL (≈ 335 µM) | – | 20 µg/mL (≈ 95.6 µM) | > 400 µg/mL | > 400 µg/mL | – | 20 µg/mL (≈ 95.6 µM) | – | > 400 µg/mL | >400 µg/mL | > 400 µg/mL | > 400 µg/mL | – | > 400 µg/mL | > 400 µg/mL | 7 µg/mL (≈ 33.5 µM) | 200 µg/mL (≈ 956 µM) | – | – | – | – |
| CC(NC(=O)c1cc(NC(=O)c2cc([N+](=O)[O-])cn2C)cn1C)C(=O)NC(C)C(=O)OC(C)(C)C (configuration not stated) | > 100 µg/mL | 28.8 µg/mL (≈ 58.7 µM) | – | > 200 µg/mL | > 200 µg/mL | 29 µg/mL (≈ 59.1 µM) | > 200 µg/mL | 20000 M⁻¹ | > 200 µg/mL | >400 µg/mL | > 200 µg/mL | > 100 µg/mL | 33 µg/mL (≈ 67.3 µM) | > 100 µg/mL | > 400 µg/mL | > 200 µg/mL | > 200 µg/mL | 650 M⁻¹ | 0.033 | 27.2 µg/mL (≈ 55.5 µM) | – |
| Cn1c(C(=O)O)ccc1[N+](=O)[O-] | > 400 µg/mL | > 50 µg/mL | > 200 µg/mL | 70 µg/mL (≈ 411 µM) | > 400 µg/mL | > 50 µg/mL | > 100 µg/mL | – | > 200 µg/mL | >400 µg/mL | > 400 µg/mL | > 100 µg/mL | > 50 µg/mL | > 400 µg/mL | > 400 µg/mL | > 200 µg/mL | > 100 µg/mL | – | – | – | MIC (HeLa [8]): > 400 µg/mL |
| CC(NC(=O)c1cc(NC(=O)c2cc(NC(=O)CNC(=N)N)cn2C)cn1C)C(=O)OC(C)(C)C (configuration not stated) | > 400 µg/mL | > 100 µg/mL | – | > 400 µg/mL | > 400 µg/mL | > 100 µg/mL | > 400 µg/mL | 10000 M⁻¹ | > 400 µg/mL | >400 µg/mL | > 400 µg/mL | > 400 µg/mL | > 100 µg/mL | > 400 µg/mL | > 400 µg/mL | > 400 µg/mL | > 400 µg/mL | 8700 M⁻¹ | 0.87 | > 100 µg/mL | – |
| C[C@H](NC(=O)c1cc(NC(=O)c2cc(NC(=O)CNC(=N)N)cn2C)cn1C)C(=O)N[C@@H](C)C(=O)N[C@@H](C)C(=O)OC(C)(C)C | > 200 µg/mL | > 100 µg/mL | – | > 400 µg/mL | > 100 µg/mL | > 100 µg/mL | > 200 µg/mL | 3300 M⁻¹ | > 400 µg/mL | 400 µg/mL | > 400 µg/mL | > 400 µg/mL | > 100 µg/mL | > 100 µg/mL | > 400 µg/mL | > 400 µg/mL | > 200 µg/mL | 20000 M⁻¹ | 6.06 | > 100 µg/mL | – |
| CC(NC(=O)C(C)NC(=O)c1cc(NC(=O)c2cc(NC(=O)CNC(=N)N)cn2C)cn1C)C(=O)O (configuration not stated) | > 400 µg/mL | > 100 µg/mL | – | > 400 µg/mL | > 400 µg/mL | > 100 µg/mL | > 200 µg/mL | 1200 M⁻¹ | > 400 µg/mL | >400 µg/mL | > 400 µg/mL | > 400 µg/mL | > 100 µg/mL | > 400 µg/mL | > 400 µg/mL | > 400 µg/mL | > 400 µg/mL | 1200 M⁻¹ | 1 | > 100 µg/mL | – |
| CC(NC(=O)c1cc(NC(=O)c2cc([N+](=O)[O-])cn2C)cn1C)C(=O)OC(C)(C)C (configuration not stated) | > 40 µg/mL | 37.8 µg/mL (≈ 90.1 µM) | – | > 100 µg/mL | > 40 µg/mL | 26.6 µg/mL (≈ 63.4 µM) | > 40 µg/mL | 400 M⁻¹ | > 40 µg/mL | >100 µg/mL | > 100 µg/mL | > 40 µg/mL | 33.8 µg/mL (≈ 80.6 µM) | > 40 µg/mL | > 100 µg/mL | 20 µg/mL (≈ 47.7 µM) | 20 µg/mL (≈ 47.7 µM) | 200 M⁻¹ | 0.5 | 27.7 µg/mL (≈ 66 µM) | MIC (HeLa [8]): > 40 µg/mL |
| Nc1nccc2c1ncn2[C@@H]1C[C@H](CO)[C@@H](O)[C@H]1O [3-DEAZAARISTEROMYCIN A] | – | – | 2 µg/mL (≈ 7.57 µM) | > 400 µg/mL | – | – | 0.2 µg/mL (≈ 0.757 µM) | – | > 400 µg/mL | >400 µg/mL | > 400 µg/mL | > 400 µg/mL | – | – | > 400 µg/mL | 0.4 µg/mL (≈ 1.51 µM) | 70 µg/mL (≈ 265 µM) | – | – | – | MIC [14]: 2 µg/mL (≈ 7.57 µM); MIC [15]: > 400 µg/mL; MIC [16]: > 400 µg/mL |
